Test results as given in ChEMBL document CHEMBL1151224, “Geranylgeraniol-type diterpenoids, boletinins A-J, from Boletinus cavipes as inhibitors of superoxide anion generation in macrophage cells” (J Nat Prod, 2004).

Assays:
[1] = target: T1, Xanthine dehydrogenase/oxidase (Homo sapiens, UniProt P47989); assay: Inhibition of XOD at 125 uM relative to control
[2] = Cytotoxicity against CD mouse macrophages assessed as cell viability at 50 uM by trypan blue exclusion test; assay type: cell-based, Macrophage; details: read-out: Activity
[3] = target: T1, Xanthine dehydrogenase/oxidase; assay: Inhibition of XOD at 25 uM relative to control
[4] = tested on: Macrophage; assay: Radical scavenging activity in CD mouse macrophages assessed as inhibition of superoxide anion generation at 25 uM relative to control; assay type: functional
Procedure, shortened: (§1)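 Superoxide anion (O2•-) generation was measured in macrophage cells stimulated with the tumor promoter 12-O-tetradecanoylphorbol-13-acetate (TPA), and test samples were evaluated for suppression of this TPA-induced generation.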

[5] = tested on: Macrophage; assay: Radical scavenging activity in CD mouse macrophages assessed as inhibition of superoxide anion generation at 50 uM relative to control; assay type: functional; procedure, shortened: as §1

T1 sequence (P47989 whole entry): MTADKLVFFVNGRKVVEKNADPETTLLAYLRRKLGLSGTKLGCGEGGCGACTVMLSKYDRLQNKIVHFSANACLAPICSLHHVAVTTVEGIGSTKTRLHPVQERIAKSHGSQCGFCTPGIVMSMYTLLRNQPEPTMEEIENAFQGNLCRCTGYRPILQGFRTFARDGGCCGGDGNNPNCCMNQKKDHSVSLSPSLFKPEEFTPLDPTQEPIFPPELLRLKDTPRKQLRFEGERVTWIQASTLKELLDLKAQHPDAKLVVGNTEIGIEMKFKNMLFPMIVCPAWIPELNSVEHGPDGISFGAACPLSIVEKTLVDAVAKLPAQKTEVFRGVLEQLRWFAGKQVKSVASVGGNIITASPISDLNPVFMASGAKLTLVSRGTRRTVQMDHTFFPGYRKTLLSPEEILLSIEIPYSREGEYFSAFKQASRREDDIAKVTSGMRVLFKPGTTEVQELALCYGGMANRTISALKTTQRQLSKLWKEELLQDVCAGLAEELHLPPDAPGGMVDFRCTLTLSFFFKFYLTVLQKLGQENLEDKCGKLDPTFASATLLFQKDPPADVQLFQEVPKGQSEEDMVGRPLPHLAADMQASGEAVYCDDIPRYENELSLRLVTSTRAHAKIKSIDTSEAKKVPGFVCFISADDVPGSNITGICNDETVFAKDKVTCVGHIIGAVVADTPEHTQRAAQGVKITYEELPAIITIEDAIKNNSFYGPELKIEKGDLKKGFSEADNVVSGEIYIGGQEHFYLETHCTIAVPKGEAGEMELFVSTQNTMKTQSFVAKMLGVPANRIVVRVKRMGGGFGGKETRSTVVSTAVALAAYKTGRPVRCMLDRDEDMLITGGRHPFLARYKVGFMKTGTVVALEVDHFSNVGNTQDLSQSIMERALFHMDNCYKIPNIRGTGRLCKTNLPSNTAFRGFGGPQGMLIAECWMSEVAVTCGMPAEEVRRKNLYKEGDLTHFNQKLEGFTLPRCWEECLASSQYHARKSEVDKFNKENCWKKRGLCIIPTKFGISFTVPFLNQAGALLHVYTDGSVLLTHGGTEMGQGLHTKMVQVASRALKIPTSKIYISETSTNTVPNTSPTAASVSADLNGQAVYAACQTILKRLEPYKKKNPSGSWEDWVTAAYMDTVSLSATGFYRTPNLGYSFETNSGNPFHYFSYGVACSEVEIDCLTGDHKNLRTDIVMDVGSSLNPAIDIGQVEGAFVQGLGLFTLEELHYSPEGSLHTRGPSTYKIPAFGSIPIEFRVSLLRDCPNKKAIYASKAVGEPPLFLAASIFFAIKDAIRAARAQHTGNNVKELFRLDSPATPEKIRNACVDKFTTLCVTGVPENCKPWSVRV

## O=c1c(O)c(-c2ccc(O)c(O)c2)oc2cc(O)cc(O)c12 [QUERCETIN]
[1]
  inhibition at 125 µM: 72%
[2]
  viability at 50 µM: 101%
[3]
  inhibition at 25 µM: 31%
[4]
  inhibition at 25 µM: 19%
[5]
  inhibition at 50 µM: 28%
